Source: PubChem BioAssay
FAS TE block: FAS thioesterase domain inhibitors, primary screen, biochemical, fluorescence intensity, uHTS | Fatty acid synthase (Homo sapiens), P49327 | recombinant FAS-TE, OMFH fluorogenic substrate, fluorescence endpoint | inhibition, % at 15 µM | 0.67% of 360,000 active | AID 602261, 2012;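 active = compounds whose normalised, plate-corrected inhibition of enzyme fluorescence in the single-dose primary screen is 50% or more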;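 also: 0% = DMSO with enzyme and 100% = substrate without enzyme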
ALR inh: inhibitors of human ALR sulfhydryl oxidase, primary screen, biochemical, H2O2 detection, HRP-luminol luminescence, single point | 3.8% of 290,000 active | AID 485317, 2010 | purified ALR, DTT oxidation | inhibition, % (concentration not given with the values);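 active = mean replicate inhibition above about 79%, with every replicate also reaching it, limit read from the data; inconclusive = only one of the two criteria met; inactive = mean below limit and not every replicate reaching it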
M18AAP inhibitor: PfM18AAP inhibitors, malaria aminopeptidase, primary screen, biochemical, QFRET, recombinant enzyme. M18 aspartyl aminopeptidase (Plasmodium falciparum 3D7). 1.2% of 290,000 active. inhibition, % at 7.35 µM. AID 1822, 2009. H-Glu-NHMec fluorogenic cleavage;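 active = inhibition above the campaign mean inhibition over all tested compounds plus 3 SD, cut at about 28% in these data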;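 also: 0% = plate median of test compound wells and 100% = 2 mM ZnCl2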
Rtt109 Vps75: inhibitors of C. albicans Rtt109/Vps75 HAT, primary screen, biochemical, ThioGlo CoA-SH fluorescence, plate reader; purified Rtt109/Vps75, 4 h; AID 540336, 2011; 0.16% of 330,000 active; Histone acetyltransferase RTT109 (Candida albicans (strain SC5314 / ATCC MYA-2876)), …; inhibition, % at 34.9 µM;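 active = inhibition of at least 50% in every replicate; inconclusive = best replicate reaches 50% inhibition but some replicates fall short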
Target sequence (Q5AAJ8 whole entry, looked up): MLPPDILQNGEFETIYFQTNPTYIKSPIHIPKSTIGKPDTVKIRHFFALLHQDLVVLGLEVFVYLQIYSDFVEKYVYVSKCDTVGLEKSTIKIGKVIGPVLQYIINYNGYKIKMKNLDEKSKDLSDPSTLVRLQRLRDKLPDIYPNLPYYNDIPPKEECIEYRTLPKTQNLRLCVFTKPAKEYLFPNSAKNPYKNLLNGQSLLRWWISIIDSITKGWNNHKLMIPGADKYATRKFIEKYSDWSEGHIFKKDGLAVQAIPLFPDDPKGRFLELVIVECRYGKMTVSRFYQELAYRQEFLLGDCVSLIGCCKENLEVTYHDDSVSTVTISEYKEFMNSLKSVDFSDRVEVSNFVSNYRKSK
UCH37 DUB inh: inhibitors of human UCH37 deubiquitinase, primary screen, biochemical, Ub-AMC cleavage, fluorescence; Ubiquitin carboxyl-terminal hydrolase isozyme L5 (Homo sapiens), Q9Y5K5; purified proteasome/UCH37; inhibition, % (concentration not given with the values); 0.33% of 330,000 active; AID 588478, 2011;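 active = mean inhibition over replicate wells above about 20%, limit read from the data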;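 also: 0% = compound-free wells with enzyme and 100% = wells lacking proteasome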
Target sequence (Q9Y5K5 whole entry, looked up): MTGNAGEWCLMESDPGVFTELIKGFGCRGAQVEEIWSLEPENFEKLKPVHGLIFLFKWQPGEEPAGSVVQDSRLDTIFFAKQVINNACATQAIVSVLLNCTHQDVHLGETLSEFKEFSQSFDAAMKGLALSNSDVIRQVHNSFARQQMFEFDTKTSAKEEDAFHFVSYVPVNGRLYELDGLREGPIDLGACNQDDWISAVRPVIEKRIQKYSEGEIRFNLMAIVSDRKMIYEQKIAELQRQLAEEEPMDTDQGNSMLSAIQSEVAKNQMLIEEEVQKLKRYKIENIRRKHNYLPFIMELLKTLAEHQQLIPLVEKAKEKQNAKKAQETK
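Material: human UCH37 enzyme supplied as purified proteasome complex. Measure: % inhibition of Ub-AMC cleavage fluorescence. Medium: pH 7.4 Tris-HCl (50 mM) with ovalbumin, ATP-MgCl2, DTT. Times: 30 min preincubation with enzyme, 25 min cleavage at room temperature. Detection: AMC fluorescence intensity at 355/460 nm.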
HDAC3 inh: HDAC3 deacetylase inhibitors, primary screen, biochemical, fluorescence, cell-free homogeneous | 0.15% of 320,000 active | Histone deacetylase 3 (Homo sapiens), O15379 | inhibition, % at 8.3 µM | recombinant HDAC3, fluorogenic peptide/trypsin coupled; in the data active = inhibition above about 26%, passing the limit was not always enough; inconclusive = no clear call, values can overlap the other calls
Active calls of the source: *; ? = inconclusive; . = not tested or not shown. In the library only some 4.6% were active in any assay of this set; here they are far more common.

SMILES | FAS TE block | ALR inh | M18AAP inhibitor | Rtt109 Vps75 | UCH37 DUB inh | HDAC3 inh
C=CC(=O)NCC1OCCc2ccccc21 (centres undefined) | 0.3 | -17.5 | -1.2 | 0.1 | 5.8 | -0.1
CC(C)(C)c1nnc(NN=Cc2ccc(Br)cc2)n(N)c1=O | . | . | . | . | 5.6 | .
O=C(c1ccccc1F)N1CCN(S(=O)(=O)c2ccc3c(c2)OCCO3)CC1 | 2.5 | -11.4 | -1.3 | 4.5 | 2.7 | 31.9*
CCOC(=O)C1=C(C)NC(=O)CC1c1cc2c(cc1[N+](=O)[O-])OCO2 (centres undefined) | -2.9 | 90.8* | 22.3 | 3.0 | 2.5 | 4.9
COc1ccc(C=NNC(=O)c2ccc([N+](=O)[O-])c(C)c2)cc1COc1ccccc1C(N)=O | . | . | . | . | 1.3 | .
O=C(O)CN1C(=O)/C(=C\c2cc(Br)ccc2OCc2ccc([N+](=O)[O-])cc2)SC1=S | 27.3 | 82.7* | -12.7 | -10.4 | 20.4* | 0.3
O=C1Cc2ccccc2Sc2c(OCCN3CCCCC3)cccc21 | -1.3 | -14.4 | 7.2 | 55.0* | 0.2 | -2.4
NC(=O)c1ccc(N=C2C(=O)Nc3ccc([N+](=O)[O-])cc32)cc1 | -3.7 | 23.8 | 5.8 | 15.9 | 84.4* | 5.6
CCCN(CCC)c1ccc(CC(=O)NC(C)Cc2ccccc2)cc1 (centres undefined) | 6.1 | 97.9* | 5.0 | -0.5 | -1.3 | 5.4
CC(=O)c1ccc(OCC(=O)N(C)CC(=O)Nc2ccc(N3CCOCC3)cc2)cc1 | 1.8 | 18.4 | . | 10.2 | 2.3 | 1.6
CCCCOc1nc(N2CCOCC2)nc(C)c1[N+](=O)[O-] | 15.7 | 0.1 | -1.1 | 0.1 | 6.9 | -2.4
CCn1c(SCC(=O)Nc2cc(C)on2)nc2c(c1=O)SC(C)C2 (centres undefined) | -4.5 | -34.7 | 3.9 | -1.7 | 5.6 | 2.4
Cn1cccc1/C=C1\SC(=Nc2ccc(O)cc2)NC1=O | -5.3 | 99.0* | 5.7 | -2.1 | 7.8 | -0.4
CCn1c(=O)c2cc(C(=O)NCCN3CCOCC3)sc2c2ccccc21 | -4.6 | 94.3* | 11.7 | -0.1 | -164.5 | -46.8
Cc1cc(O)c(C)c(O)c1C=NNC(=O)c1cccnc1 | . | . | . | . | 6.7 | .
Cc1ccc(S(=O)(=O)N2CCOCC2)cc1NC(=O)CN1CCN(C)CC1 | -6.0 | -3.1 | . | -2.1 | 0.3 | -1.5
N#Cc1ccccc1CSc1ncccc1C(=O)O | -0.8 | -9.0 | -0.8 | -1.8 | 2.1 | -12.0
O=C(/C=C/c1ccco1)NCC1OCCc2ccccc21 (centres undefined) | 2.3 | 98.1* | -15.6 | 46.3 | 1.9 | 4.7
COc1cc(/C=N/N=C2/C(=O)Nc3ccccc32)ccc1O | -12.1 | 98.7* | 16.9 | 1.3 | . | -1.3
COc1ccc(-c2noc(CN3CCN(c4ccccc4F)CC3)n2)cc1OC | 9.7 | 99.7* | -0.1 | -7.8 | 1.3 | 7.3
CC(=O)Nc1ccc(-c2ccccc2)s1 | -11.6 | -3.8 | -8.9 | 30.5 | -0.2 | 8.8
Cc1ccc(C(=O)NNC(=O)C2CC2)cc1Br | -3.4 | 87.6* | -15.5 | 16.4 | -0.4 | -1.9
O=C(Nc1ccccc1)N1CCCC1 | -5.6 | -4.7 | -3.8 | -1.3 | -1.0 | -1.1
COCCOC(=O)/C(=C/c1ccc(OC(=O)c2ccccc2)cc1)C(C)=O | -4.6 | 95.1* | -0.9 | -9.4 | 4.1 | ?
Cc1cc(C)nc(SCC(=O)NN=Cc2cccs2)n1 | . | . | . | . | 1.6 | .
SMILES | FAS TE block | ALR inh | M18AAP inhibitor | Rtt109 Vps75 | UCH37 DUB inh | HDAC3 inh
COC(=O)NN=C(C)c1ccc(C)c([N+](=O)[O-])c1 | . | . | . | . | 6.5 | .
COC(=O)c1ccccc1NC(=O)CSc1nccn1C | -6.4 | -11.3 | -7.4 | 3.0 | 4.7 | 7.0
CCOC(=O)C(C)/C(C)=N/NC(N)=S (centres undefined) | -10.8 | 95.9* | 4.0 | -2.1 | . | 0.1
CC12CCC(C(=O)Nc3ccccc3)(CC1=NO)C2(C)C (centres undefined) | . | . | . | . | 1.0 | .
O=C(CS)Nc1ccc2ccccc2c1 | -169.2 | 97.1* | 2.2 | -3.8 | . | 0.2
Cc1ccnc(SCC(=O)c2ccc(Br)s2)n1 | 6.9 | 84.9* | 20.1 | . | 1.5 | -4.3
COc1cccc2c1OCCC2=NNC(=O)COc1ccccc1C | . | . | . | . | 0.7 | .
CCCC1=C(C(=O)OCC)C(c2ccc(N(C)C)cc2)n2ncnc2N1 (centres undefined) | -7.1 | 98.5* | 2.5 | -2.4 | 5.3 | -0.8
Nn1cnnc1N/N=C\c1ccc(-c2ccccc2[N+](=O)[O-])o1 | -5.0 | . | 53.9* | 7.1 | . | .
Fc1ccc(C2CC(c3ccco3)=Nc3ccccc3S2)cc1 (centres undefined) | 15.8 | -3.6 | 26.8 | 55.7* | 0.1 | 6.1
O=C(CSc1ncn[nH]1)NCc1ccc(Cl)cc1 | -9.6 | -4.1 | 26.9 | 0.7 | 1.6 | -3.3
O=C(O)c1ccc(CSc2nc3ccc(NC(=O)c4ccccc4C(=O)O)cc3s2)cc1 | -5.8 | 99.2* | 1.3 | 1.6 | 2.5 | -0.7
O=C(NCCCn1ccnc1)c1ccc(F)cc1 | -6.6 | -16.1 | 0.6 | -9.3 | 4.9 | 1.4
O=C(NN=Cc1ccco1)c1cccc(N2CCCC2=O)c1 | . | . | . | . | 3.0 | .
Cc1ccc(NC(=S)N2CCC(c3ccc(C)cc3)C2)cc1 (centres undefined) | 12.9 | -5.3 | 39.0* | -0.5 | 2.1 | 7.0
Oc1ccc2ccccc2c1N=Nc1ccccc1F | 19.0 | -22.1 | 0.0 | 33.3 | 2.4 | 2.3
CCN(CC)c1ccc(CC(=O)NC(C)Cc2ccccc2)cc1 (centres undefined) | -4.1 | 100.1* | -0.8 | -4.3 | -3.1 | -4.5
Cc1cc(SCNC(=O)c2ccccc2)ncn1 | -7.6 | 94.3* | 23.3 | 4.6 | 0.6 | 8.3
Cc1nnc(SCC(=O)Nc2ccccc2)c2ccccc12 | -2.8 | 98.9* | 4.2 | -0.3 | 11.1 | -1.9
C[C@@]12C(=O)N(c3ccc(F)cc3)C(=O)N1[C@@H]1c3ccccc3OC[C@@H]1[C@H]2c1ccccc1 | 25.3 | -3.6 | -3.6 | 10.3 | 1.0 | 5.3
CCOc1ccc(Cl)cc1C=NNC(=O)CNC(=O)c1ccccc1 | . | . | . | . | -5.6 | .
Cc1ccc(C=Nn2c(=O)c(C(C)(C)C)nn3cnnc23)cc1 | . | . | . | . | 3.4 | .
c1ccc2c(c1)CC/C2=N/Nc1nc2ccccc2[nH]1 | -28.7 | 99.1* | 3.4 | -3.9 | . | 12.0
CC(=NOC(=O)c1ccc(Cl)cc1Cl)c1oc(C)nc1C | . | . | . | . | -1.0 | .
Cc1ccc(S(=O)(=O)N(C)/N=C/c2ccc(N(C)C)cc2)cc1 | 17.6 | 98.5* | 4.2 | -0.2 | . | -4.2
